A short description of assay [1]: Inhibition of Influenza A (A/California/04/2009) (H1N1) clinical isolate N-terminal truncated PA endonuclease using 5'-FAM/3-TAMRA quencer labeled 17-mer ssDNA-oligo as substrate measured over 45 mins by FRET assay. Details: species or system Influenza A virus (A/California/04/2009(H1N1)). The essentials:
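Cleavage of a 5'-FAM/3'-TAMRA 17-mer ssDNA substrate (200 nM) by influenza PA endonuclease (4 nM) in 20 mM Tris, 150 mM NaCl, 2 mM MnCl2, 10 mM β-mercaptoethanol, 0.2% Triton-X100, pH 8.0.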

The target in assay [2] is T1, Arginase-1 (Homo sapiens) (UniProt P05089).
T1 sequence (whole entry): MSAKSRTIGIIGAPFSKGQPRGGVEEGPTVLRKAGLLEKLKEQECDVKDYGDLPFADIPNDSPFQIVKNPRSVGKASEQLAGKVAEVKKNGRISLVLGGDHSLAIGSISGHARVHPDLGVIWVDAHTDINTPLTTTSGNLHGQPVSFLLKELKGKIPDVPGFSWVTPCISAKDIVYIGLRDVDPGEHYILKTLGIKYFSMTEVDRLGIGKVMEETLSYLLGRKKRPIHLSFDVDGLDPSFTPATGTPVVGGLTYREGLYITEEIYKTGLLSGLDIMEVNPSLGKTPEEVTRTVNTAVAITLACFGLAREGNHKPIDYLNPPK
Briefly: Inhibition of full length human arginase 1 expressed in Escherichia coli BL21(DE3) at 200 uM using unlabeled L-arginine/L-[guanidino-14C]arginine as substrate after 5 mins by liquid scintillation counting method relative to control. In outline: (§1)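 Single-concentration cross-inhibition screen, final inhibitor 200 μM, percent inhibition relative to positive and negative controls; run per literature protocols (Arg1, MetAP1 Mn2+ isoform, NDM-1).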

Assay [3] relates to Influenza A virus (A/California/04/2009(H1N1)). The assay can be described thus: Inhibition of Influenza A (A/California/04/2009) (H1N1) clinical isolate N-terminal truncated PA endonuclease at 500 nM using 5'-FAM/3-TAMRA quencer labeled 17-mer ssDNA-oligo as substrate measured over 45 mins by FRET assay relative to control.
In assay [4] the test system is Bacteria. The assay can be described thus: Inhibition of bacterial NDM1 at 200 uM using chromacef as substrate preincubated for 10 mins followed by substrate addition. In outline: as §1
Assay [5] concerns the target Human immunodeficiency virus type 1 integrase (Human immunodeficiency virus 1) (UniProt Q7ZJM1). Briefly: Inhibition of recombinant HIV1 integrase 3'-processing activity at 200 uM using 5'-end [32P]-labeled oligonucleotide substrate after 60 mins by densitometric analysis relative to control.
Assay [6] concerns the target T2, Protein deacetylase HDAC6 (Homo sapiens) (UniProt Q9UBN7).
T2 sequence (whole entry): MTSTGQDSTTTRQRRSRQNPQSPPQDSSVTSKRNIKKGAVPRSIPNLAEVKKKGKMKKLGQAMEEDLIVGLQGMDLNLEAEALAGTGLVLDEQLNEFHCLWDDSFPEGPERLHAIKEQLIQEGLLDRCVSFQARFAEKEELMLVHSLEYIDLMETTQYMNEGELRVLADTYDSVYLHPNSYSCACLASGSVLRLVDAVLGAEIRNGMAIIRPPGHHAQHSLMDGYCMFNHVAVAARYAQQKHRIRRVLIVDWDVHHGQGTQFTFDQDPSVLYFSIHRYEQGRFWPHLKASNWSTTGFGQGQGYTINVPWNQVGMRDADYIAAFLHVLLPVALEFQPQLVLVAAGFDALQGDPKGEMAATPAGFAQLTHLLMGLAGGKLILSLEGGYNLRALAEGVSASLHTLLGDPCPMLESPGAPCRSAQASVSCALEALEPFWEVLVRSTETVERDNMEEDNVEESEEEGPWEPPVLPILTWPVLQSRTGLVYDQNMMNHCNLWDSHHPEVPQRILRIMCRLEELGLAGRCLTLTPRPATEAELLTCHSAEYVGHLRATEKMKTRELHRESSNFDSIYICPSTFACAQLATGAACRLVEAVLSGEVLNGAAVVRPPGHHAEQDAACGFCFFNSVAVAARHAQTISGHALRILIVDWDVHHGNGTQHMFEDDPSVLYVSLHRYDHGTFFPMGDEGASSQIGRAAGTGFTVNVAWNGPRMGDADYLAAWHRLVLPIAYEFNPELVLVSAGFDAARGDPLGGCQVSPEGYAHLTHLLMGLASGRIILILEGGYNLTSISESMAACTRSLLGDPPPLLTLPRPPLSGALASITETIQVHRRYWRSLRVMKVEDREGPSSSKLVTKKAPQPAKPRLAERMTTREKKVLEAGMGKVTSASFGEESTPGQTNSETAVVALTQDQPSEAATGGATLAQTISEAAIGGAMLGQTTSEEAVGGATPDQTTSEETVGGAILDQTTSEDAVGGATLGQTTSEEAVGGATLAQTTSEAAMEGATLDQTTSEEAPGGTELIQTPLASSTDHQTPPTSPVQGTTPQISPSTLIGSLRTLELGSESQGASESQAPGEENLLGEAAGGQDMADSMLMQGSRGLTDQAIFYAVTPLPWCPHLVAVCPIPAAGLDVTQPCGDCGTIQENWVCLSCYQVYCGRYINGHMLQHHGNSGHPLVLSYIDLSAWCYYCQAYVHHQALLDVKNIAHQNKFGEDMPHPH
The assay can be described thus: Inhibition of N-terminal GST-tagged recombinant full length human HDAC6 expressed in baculovirus infected Sf9 insect cells at 200 uM using HDAC substrate 3 after 30 mins by fluorescence assay relative to control.

The target of assay [7] is 72 kDa type IV collagenase (Homo sapiens) (UniProt P08253). Briefly: Inhibition of recombinant human MMP2 at 200 uM using Mca-Pro-Leu-Gly-Leu-Dpa-Ala-Arg-NH2.AcOH as substrate preincubated for 30 mins followed by substrate addition and measured every min for 20 mins by fluorescence assay.
Chain of 72 kDa type IV collagenase (Homo sapiens) (P08253 110-660 limits assumed): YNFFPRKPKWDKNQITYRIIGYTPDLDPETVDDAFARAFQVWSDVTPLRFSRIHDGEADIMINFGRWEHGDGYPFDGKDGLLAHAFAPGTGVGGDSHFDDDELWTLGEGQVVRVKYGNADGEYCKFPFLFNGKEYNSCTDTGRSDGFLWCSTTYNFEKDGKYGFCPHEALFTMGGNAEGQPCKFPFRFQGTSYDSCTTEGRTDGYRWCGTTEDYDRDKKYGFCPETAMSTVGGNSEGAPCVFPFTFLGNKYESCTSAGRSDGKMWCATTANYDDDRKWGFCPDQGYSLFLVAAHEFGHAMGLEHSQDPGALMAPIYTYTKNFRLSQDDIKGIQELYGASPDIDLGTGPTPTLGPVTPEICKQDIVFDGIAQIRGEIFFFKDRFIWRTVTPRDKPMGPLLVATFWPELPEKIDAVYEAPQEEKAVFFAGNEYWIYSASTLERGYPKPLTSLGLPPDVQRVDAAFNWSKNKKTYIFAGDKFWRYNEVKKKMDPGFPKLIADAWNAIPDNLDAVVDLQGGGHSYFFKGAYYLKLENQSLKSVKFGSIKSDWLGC
For assay [8], the target named is Human immunodeficiency virus type 1 integrase (Human immunodeficiency virus 1) (UniProt Q7ZJM1). The assay can be described thus: Inhibition of recombinant HIV1 integrase strand transfer activity at 200 uM using 5'-end [32P]-labeled oligonucleotide substrate after 60 mins by densitometric analysis relative to control.
Chain of Human immunodeficiency virus type 1 integrase (Human immunodeficiency virus 1) (Q7ZJM1 as listed by the source): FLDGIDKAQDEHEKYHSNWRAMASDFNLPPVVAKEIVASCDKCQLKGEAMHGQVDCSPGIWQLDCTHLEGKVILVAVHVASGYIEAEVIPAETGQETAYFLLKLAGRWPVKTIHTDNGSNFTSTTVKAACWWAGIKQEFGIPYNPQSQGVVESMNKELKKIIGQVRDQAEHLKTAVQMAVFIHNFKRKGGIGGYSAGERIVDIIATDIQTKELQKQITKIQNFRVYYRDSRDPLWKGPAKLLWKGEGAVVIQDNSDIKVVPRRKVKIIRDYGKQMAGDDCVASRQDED
Assay [9] has as its target Carbonic anhydrase 2 (Homo sapiens) (UniProt P00918). Briefly: Inhibition of human carbonic anhydrase 2 at 200 uM using p-nitrophenyl acetate as substrate preincubated for 15 mins followed by substrate addition and measured every 1 min for 20 mins. In outline:
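Single-point screen at 200 μM, percent inhibition relative to positive and negative controls, following literature protocols.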

In assay [10] the test system is Influenza A virus (A/California/04/2009(H1N1)). Briefly: Inhibition of Influenza A (A/California/04/2009) (H1N1) clinical isolate N-terminal truncated PA endonuclease at 500 nM using 5'-FAM/3-TAMRA quencer labeled 17-mer ssDNA-oligo as substrate measured over 45 mins in presence of up to 25 mM metal ions by FRET assay relative to control.
Assay [11] concerns the target Lactoylglutathione lyase (Homo sapiens) (UniProt Q04760). Briefly: Inhibition of human glyoxalase 1 at 200 uM relative to control.

Data on 26 compounds can be found in ChEMBL document CHEMBL4152388, “Structure-Activity Relationships in Metal-Binding Pharmacophores for Influenza Endonuclease” (J Med Chem, 2018).

For orientation: IC50 means the concentration needed to halve the response being measured. As a reminder, the pIC50 is the IC50 on a negative log10 scale, so that one unit is a factor of ten. Broadly, the inhibition is how much of the control response was suppressed.

Molecules are shown by their SMILES. Active and inactive are the calls of the source. The calls are words filed in the database; no cut-off is given here. A value given as a limit tells only on which side of the number the result lay.

Chain of Lactoylglutathione lyase (Homo sapiens) (Q04760 2-184 limits assumed): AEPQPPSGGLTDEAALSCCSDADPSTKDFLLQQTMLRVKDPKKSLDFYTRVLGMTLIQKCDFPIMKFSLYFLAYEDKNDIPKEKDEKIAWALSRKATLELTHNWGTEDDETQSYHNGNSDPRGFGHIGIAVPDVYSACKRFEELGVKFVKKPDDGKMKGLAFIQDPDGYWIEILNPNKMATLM

Take `O=C(O)c1cccc(C(=O)O)n1` [DIPICOLINIC ACID]: in [1], the IC50 is above 500 µM and the pIC50 is below 3.3.
In the case of `Cc1cc(=O)c(O)c(C(N)=O)o1`, the inhibition in assay [2] was 5%; in [3], 30%; in assay [4], 8%.
Take `Nc1cccc(C(=O)O)c1O`: the figures for the inhibition in assay [2], in assay [3] and in assay [4] were 11%, 0% and 7%, respectively.
Regarding `Cc1cc(=O)c(O)c(-c2ncco2)o1`, the inhibition was determined as 0% in assay [2], 88% in [3] and 8% in assay [4].
For `Cc1nc(C(=O)O)c(O)c(=O)[nH]1` the same measures were 0%, 28% and 3%.
For `Cc1cc(C(=O)O)c(O)c(=O)[nH]1` the same measures were 8%, 44% and 9%.
For `O=C(O)c1ccc2cccnc2c1O`, in that order: 22%, 67% and 10%.
As to `O=C1c2c(O)cccc2Cc2cccc(O)c21`, the inhibition was determined as 41% in assay [2], 18% in [3] and 6% in assay [4].
For `CNC(=O)c1cc(C)[nH]c(=O)c1O` the same measures were 5%, 7% and 8%.
For `O=c1c(O)ccccc1O` the same measures were 92%, 95% and 92%.
For `Cc1cc(=S)c(O)c(C(=O)O)o1` the same measures were 9%, 46% and 84%.
Turning to `Cc1cc(=O)c(O)c(C(=O)O)o1`, the inhibition in [2] was 8%; in assay [3] it was 96%; in assay [7], 11%; in assay [8] it was 37%; in [4] it was 12 to 13%; in assay [11], 11%. For the same compound, the inhibition entry in assay [5], in assay [6] and in assay [9] was “inactive” each time. Further, the inhibition result in [10] was “Active”.
For the compound `CNC(=O)c1oc(C)cc(=O)c1O`, the inhibition in [2] was 8%; in [3] it was 22%; in assay [4] it was 6%.
For `Cc1cc(=O)c(O)c(C(=O)O)n1O` the same measures were 12%, 81% and 22%.
In the case of `Cc1cc(=O)c(O)c(C(=O)O)[nH]1`, the inhibition worked out at 24% in assay [2], 97% in [3] and 6% in [4]. In addition, the inhibition entry in [10] was “Active”.
For `Cc1cc(=O)c(O)c(C(=O)O)n1C`, the figures for the inhibition in [2], in assay [3] and in assay [4] were 2%, 21% and 1%, respectively.
Turning to `Cc1cc(O)c(=O)c(O)cc1C(=O)O`, the inhibition is 32% in [2], 98% in assay [3] and 61% in [4].
Take `N/C(=N\O)c1[nH]ccc(=O)c1O`: the figures for the inhibition in assay [2], in [3] and in [4] were 83%, 15% and 43%, respectively.
Consider `Oc1cccc(O)c1O` [PYROGALLOL], for which the inhibition amounted to 49% in [2], 21% in assay [3] and 63% in assay [4]. In assay [1], inhibition was half-maximal at 1.7 µM (IC50). Further, the pIC50 in assay [1] is reported as 5.8.
For the compound `O=c1cc[nH]c(-c2nnn[nH]2)c1O`, the inhibition in [2] is 7%; in assay [3], 96%; in [4], 99%.
For `O=C(O)c1cccc(O)c1O` the same measures were 82%, 15% and 15%.
As to `O=C(O)c1ccc2cccc(O)c2[n+]1[O-]`, the values for the inhibition in [2], in [3] and in assay [4] were 16%, 5% and 87%, respectively.
For `O=C(O)c1occc(=O)c1O` the same measures were 1%, 94% and 4%.
For `O=C(O)c1cccc(=O)n1O`, in that order: 2%, 9% and 25%.
For `Cc1occ(O)c(=O)c1C(=O)O` the same measures were 5%, 21% and 15%.
In the case of `Cc1nc(-c2[nH]ccc(=O)c2O)no1`, the inhibition in assay [2] stood at 6%; in assay [3] it was 30%; in assay [4], 3%.
